Assay results taken from ChEMBL document CHEMBL4376814, “Novel cyclin-dependent kinase 9 (CDK9) inhibitor with suppression of cancer stemness activity against non-small-cell lung cancer” (Eur J Med Chem, 2019).
Calls of active or inactive are those of the source. No cut-off for these calls is given here.

How the values were obtained:
[1] = target: CDK7/Cyclin H/MNAT1 (Homo sapiens) (UniProt P51946+P50613+P51948); assay: Inhibition of human full length recombinant CDK7/cyclinH/MAT1 at 1 uM using peptide as substrate incubated for 40 mins in presence of [gamma-33P]ATP at by radiometric assay relative to control; assay type: protein-complex assay
[2] = target: Receptor-interacting serine/threonine-protein kinase 1 (Homo sapiens) (UniProt Q13546); assay: Inhibition of human RIPK1 (8 to 322 residues) at 1 uM using myelin basic protein as substrate measured after 120 mins in presence of [gamma33P]ATP by scintillation counting method relative to control
Method in brief: (§1)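 Percent inhibition of kinase activity at a single compound concentration, measured by the outsourced Eurofins KinaseProfiler panel. Values are the mean of two independent experiments.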

Homo sapiens = species: Homo sapiens; assay: Inhibition of recombinant human Mer H628Q/R794A mutant (557 to 882 residues) at 1 uM using GGMEDIYFEFMGGKKK as substrate measured after 40 mins in presence of [gamma33P]ATP by scintillation counting method relative to control
[3] = target: Focal adhesion kinase 1 (Homo sapiens) (UniProt Q05397); assay: Inhibition of recombinant human FAK (411 to 686 residues) at 1 uM using EEEEYEEEEEEYYIIEEEEEEYEEEEEEYYEEEEEEKKKK as substrate measured after 40 mins in presence of [gamma33P]ATP by scintillation counting method relative to control
[4] = target: Tyrosine-protein kinase Lck (Homo sapiens) (UniProt P06239); assay: Inhibition of recombinant full-length human LCK activated at 1 uM using KVEKIGEGTYGVVYK as substrate measured after 40 mins in presence of [gamma33P]ATP by scintillation counting method relative to control
[5] = target: Cyclin-dependent kinase 14/Cyclin-Y (Homo sapiens) (UniProt O94921+Q8ND76); assay: Inhibition of human CDK14/cyclinY at 1 uM by radiometric method relative to control; assay type: protein-complex assay; method in brief: as §1
[6] = target: Tribbles homolog 2 (Homo sapiens) (UniProt Q92519); assay: Inhibition of recombinant full-length human TRB2 at 1 uM using RRRFRPASPLRGPPK as substrate measured after 120 mins in presence of [gamma33P]ATP by scintillation counting method relative to control
[7] = Intrinsic clearance in human liver microsomes at 2 uM in presence of NADPH measured up to 1 hr by HPLC analysis; assay type: ADME, Microsome
A549 [8] = assay: Induction of apoptosis in human A549 cells assessed as late apoptotic cells at 0.25 uM after 48 hrs by AnnexinV-FITC/PI staining-based flow cytometric analysis (reference value: 7.66%); assay type: functional
[9] = target: Vascular endothelial growth factor receptor 2 (Homo sapiens) (UniProt P35968); assay: Inhibition of recombinant human KDR (790 to end residues) at 1 uM using MBP as substrate measured after 40 mins in presence of [gamma33P]ATP by scintillation counting method relative to control
[10] = target: Cyclin-dependent kinase 9 (Homo sapiens) (UniProt P50750); conditions: 0.25 to 1 uM
[11] = system: Mast/stem cell growth factor receptor Kit (Homo sapiens), P10721 [D816V]; assay: Inhibition of recombinant human cKit (544 to end residues) D816V mutant at 1 uM using poly(Glu, Tyr) 4:1 as substrate measured after 40 mins in presence of [gamma33P]ATP by scintillation counting method relative to control
Method in brief: (§2)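 Single-point inhibition at 1 µM was measured in the Eurofins KinaseProfiler panel. Values are the mean of two independent experiments.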

[12] = target: Rhodopsin kinase GRK7 (Homo sapiens) (UniProt Q8WTQ7); assay: Inhibition of recombinant full-length human GRK7 at 1 uM using casein as substrate measured after 40 mins in presence of [gamma33P]ATP by scintillation counting method relative to control
A549 [13] = assay: Antiproliferative activity against human A549 cells assessed as inhibition of cell viability at 1 uM after 72 hrs by CCK-8 assay relative to control; assay type: functional; conditions: A549, 72 h
Method in brief: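 Single-concentration viability screen using CCK-8. Cells were seeded at 3000/well and treated for 72 h. A450 read after 1-4 h with reagent. Percent inhibition calculated against untreated control and blank wells as (Ac−As)/(Ac−Ab)×100%.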

[14] = system: Glycogen synthase kinase-3 beta (Homo sapiens), P49841 [UNDEFINED MUTATION]; assay: Inhibition of human recombinant GSK3beta H350L mutant (2 to end residues) at 1 uM using YRRAAVPPSPSLSR as substrate incubated for 40 mins in presence of [gamma-33P]ATP at Km concentration by radiometric assay relative to control; method in brief: as §2
[15] = target: Cyclin-dependent kinase 9 (Homo sapiens) (UniProt P50750); conditions: A549, 0.25 to 1 uM
[16] = target: Calcium/calmodulin-dependent protein kinase kinase 1 (Homo sapiens) (UniProt Q8N5S9); assay: Inhibition of recombinant full-length human CaMKK1 at 1 uM using calmodulin as substrate measured after 40 mins in presence of [gamma33P]ATP by scintillation counting method relative to control
[17] = target: Ribosomal protein S6 kinase alpha-4 (Homo sapiens) (UniProt O75676); assay: Inhibition of recombinant human MSK2 (2 to end residues) at 1 uM using GRPRTSSFAEGKK as substrate measured after 40 mins in presence of [gamma33P]ATP by scintillation counting method relative to control
[18] = system: Serine/threonine-protein kinase Chk2 (Homo sapiens), O96017 [R145W]; assay: Inhibition of recombinant human CHK2 R145W mutant (5 to end residues) at 1 uM using KKKVSRSGLYRSPSMPENLNRPR as substrate measured after 40 mins in presence of [gamma33P]ATP by scintillation counting method relative to control; method in brief: as §2
[19] = target: Calcium/calmodulin-dependent protein kinase type II subunit gamma (Homo sapiens) (UniProt Q13555); assay: Inhibition of recombinant full-length human CaMK2gamma (1 to 330 residues) at 1 uM using calmodulin as substrate measured after 40 mins in presence of [gamma33P]ATP by scintillation counting method relative to control
[20] = system: Angiopoietin-1 receptor (Homo sapiens), Q02763 [Q939H,Q940H]; assay: Inhibition of human Tie2 Q939H/Q940H mutant (771 to end residues) at 1 uM using poly(Glu, Tyr) 4:1 as substrate measured after 40 mins in presence of [gamma33P]ATP by scintillation counting method relative to control; method in brief: as §2
A549 [21] = assay: Induction of apoptosis in human A549 cells assessed as viable cells at 0.5 uM after 48 hrs by AnnexinV-FITC/PI staining-based flow cytometric analysis (reference value: 88.8%); assay type: functional; conditions: A549, 48 h, read-out: Activity
[22] = target: Casein kinase I isoform delta (Homo sapiens) (UniProt P48730); assay: Inhibition of recombinant human CK1delta (1 to 294 residues) at 1 uM using KRRRALS(p)VASLPGL as substrate measured after 40 mins in presence of [gamma33P]ATP by scintillation counting method relative to control
Casein kinase I isoform delta (Homo sapiens), sequence (P48730 whole entry, looked up, the tested form may be a part, canonical isoform): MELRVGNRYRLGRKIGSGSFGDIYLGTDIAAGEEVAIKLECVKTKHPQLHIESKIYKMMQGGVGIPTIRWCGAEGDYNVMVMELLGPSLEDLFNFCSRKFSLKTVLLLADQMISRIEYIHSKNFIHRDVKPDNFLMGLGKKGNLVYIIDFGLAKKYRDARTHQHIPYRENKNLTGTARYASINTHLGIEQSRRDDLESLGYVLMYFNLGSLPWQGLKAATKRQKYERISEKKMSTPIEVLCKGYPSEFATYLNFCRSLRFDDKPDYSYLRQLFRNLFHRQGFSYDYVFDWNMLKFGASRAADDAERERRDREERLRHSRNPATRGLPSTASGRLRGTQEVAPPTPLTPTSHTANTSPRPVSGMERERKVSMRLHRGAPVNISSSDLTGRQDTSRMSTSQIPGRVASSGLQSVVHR

Cyclin-dependent kinase 9 (Homo sapiens), sequence (P50750 whole entry): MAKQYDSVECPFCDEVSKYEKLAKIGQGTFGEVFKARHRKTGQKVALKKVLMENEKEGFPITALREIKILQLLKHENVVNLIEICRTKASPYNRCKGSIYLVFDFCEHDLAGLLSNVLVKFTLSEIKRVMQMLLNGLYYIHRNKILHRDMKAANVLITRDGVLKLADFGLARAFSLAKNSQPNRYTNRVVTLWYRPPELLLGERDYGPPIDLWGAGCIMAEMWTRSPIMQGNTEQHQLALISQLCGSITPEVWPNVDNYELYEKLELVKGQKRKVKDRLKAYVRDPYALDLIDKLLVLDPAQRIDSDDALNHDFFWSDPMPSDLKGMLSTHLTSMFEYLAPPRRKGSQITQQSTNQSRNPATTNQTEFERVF
Receptor-interacting serine/threonine-protein kinase 1 (Homo sapiens), sequence (Q13546 whole entry, the tested form may be a part): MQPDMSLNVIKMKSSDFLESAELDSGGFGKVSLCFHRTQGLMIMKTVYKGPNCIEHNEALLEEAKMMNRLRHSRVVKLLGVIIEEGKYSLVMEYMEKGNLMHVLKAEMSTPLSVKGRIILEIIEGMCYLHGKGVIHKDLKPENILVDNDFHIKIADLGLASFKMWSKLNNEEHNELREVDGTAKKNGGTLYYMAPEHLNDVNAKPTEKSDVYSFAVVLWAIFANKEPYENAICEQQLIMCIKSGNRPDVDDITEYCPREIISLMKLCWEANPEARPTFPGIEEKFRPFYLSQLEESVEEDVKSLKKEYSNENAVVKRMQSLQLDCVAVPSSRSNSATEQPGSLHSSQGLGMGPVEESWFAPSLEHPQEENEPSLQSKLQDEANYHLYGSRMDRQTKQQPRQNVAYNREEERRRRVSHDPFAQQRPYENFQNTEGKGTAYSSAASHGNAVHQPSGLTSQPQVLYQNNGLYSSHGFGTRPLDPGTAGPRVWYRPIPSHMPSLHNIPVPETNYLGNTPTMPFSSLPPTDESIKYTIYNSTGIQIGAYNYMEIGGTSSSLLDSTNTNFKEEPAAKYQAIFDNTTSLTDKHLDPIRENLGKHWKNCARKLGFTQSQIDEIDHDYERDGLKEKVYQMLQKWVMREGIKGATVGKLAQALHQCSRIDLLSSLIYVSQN
Rhodopsin kinase GRK7 (Homo sapiens), sequence (Q8WTQ7 whole entry): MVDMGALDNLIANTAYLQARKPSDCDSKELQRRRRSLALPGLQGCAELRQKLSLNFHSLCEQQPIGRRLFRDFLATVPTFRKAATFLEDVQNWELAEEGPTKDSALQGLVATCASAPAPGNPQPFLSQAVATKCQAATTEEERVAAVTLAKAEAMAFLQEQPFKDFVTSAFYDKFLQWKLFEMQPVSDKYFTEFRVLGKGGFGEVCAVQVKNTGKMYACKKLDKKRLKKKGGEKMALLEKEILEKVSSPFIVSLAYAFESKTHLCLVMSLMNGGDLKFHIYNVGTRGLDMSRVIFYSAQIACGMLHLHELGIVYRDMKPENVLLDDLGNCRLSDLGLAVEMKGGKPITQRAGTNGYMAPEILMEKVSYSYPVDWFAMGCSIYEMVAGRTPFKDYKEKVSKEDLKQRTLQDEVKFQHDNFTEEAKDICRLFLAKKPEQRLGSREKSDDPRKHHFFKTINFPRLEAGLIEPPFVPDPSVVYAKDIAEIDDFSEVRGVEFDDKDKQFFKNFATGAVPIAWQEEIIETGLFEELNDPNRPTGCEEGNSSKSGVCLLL
Vascular endothelial growth factor receptor 2 (Homo sapiens), sequence (P35968 whole entry): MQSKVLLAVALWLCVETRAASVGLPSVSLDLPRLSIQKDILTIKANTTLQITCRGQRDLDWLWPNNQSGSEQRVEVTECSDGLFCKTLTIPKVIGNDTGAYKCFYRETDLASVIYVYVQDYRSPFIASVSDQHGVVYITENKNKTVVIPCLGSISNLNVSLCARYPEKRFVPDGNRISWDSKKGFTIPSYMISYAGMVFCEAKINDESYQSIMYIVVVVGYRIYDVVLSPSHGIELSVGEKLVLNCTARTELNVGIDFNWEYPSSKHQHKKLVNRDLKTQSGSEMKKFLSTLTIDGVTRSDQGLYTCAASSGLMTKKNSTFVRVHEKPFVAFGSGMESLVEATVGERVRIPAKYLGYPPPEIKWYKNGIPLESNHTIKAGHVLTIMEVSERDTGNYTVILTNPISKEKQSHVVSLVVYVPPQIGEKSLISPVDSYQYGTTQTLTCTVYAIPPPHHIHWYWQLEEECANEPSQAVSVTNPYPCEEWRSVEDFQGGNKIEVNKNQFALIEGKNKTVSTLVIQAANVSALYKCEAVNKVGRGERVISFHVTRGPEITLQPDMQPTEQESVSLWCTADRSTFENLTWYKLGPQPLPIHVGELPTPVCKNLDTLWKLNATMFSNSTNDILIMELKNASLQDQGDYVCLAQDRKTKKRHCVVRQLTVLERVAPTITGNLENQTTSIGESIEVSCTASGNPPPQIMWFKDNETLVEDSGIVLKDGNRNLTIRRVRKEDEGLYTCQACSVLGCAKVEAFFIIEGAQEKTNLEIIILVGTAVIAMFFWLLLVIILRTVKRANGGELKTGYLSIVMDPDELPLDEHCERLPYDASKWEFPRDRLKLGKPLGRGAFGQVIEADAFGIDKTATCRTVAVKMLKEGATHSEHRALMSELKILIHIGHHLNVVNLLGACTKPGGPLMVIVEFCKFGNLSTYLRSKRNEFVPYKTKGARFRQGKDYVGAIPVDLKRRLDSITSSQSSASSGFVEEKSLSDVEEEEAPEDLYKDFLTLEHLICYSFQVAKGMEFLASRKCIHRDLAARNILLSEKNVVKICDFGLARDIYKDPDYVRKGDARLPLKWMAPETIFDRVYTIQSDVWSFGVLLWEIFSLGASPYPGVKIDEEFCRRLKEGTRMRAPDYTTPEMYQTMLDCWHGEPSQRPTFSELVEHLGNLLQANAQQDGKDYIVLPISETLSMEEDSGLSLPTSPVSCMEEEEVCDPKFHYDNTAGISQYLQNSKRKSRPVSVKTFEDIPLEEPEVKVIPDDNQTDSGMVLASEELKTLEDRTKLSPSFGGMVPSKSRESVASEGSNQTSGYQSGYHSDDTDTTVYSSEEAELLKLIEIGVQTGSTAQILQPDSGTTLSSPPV
Calcium/calmodulin-dependent protein kinase type II subunit gamma (Homo sapiens), sequence (Q13555 whole entry, the tested form may be a part): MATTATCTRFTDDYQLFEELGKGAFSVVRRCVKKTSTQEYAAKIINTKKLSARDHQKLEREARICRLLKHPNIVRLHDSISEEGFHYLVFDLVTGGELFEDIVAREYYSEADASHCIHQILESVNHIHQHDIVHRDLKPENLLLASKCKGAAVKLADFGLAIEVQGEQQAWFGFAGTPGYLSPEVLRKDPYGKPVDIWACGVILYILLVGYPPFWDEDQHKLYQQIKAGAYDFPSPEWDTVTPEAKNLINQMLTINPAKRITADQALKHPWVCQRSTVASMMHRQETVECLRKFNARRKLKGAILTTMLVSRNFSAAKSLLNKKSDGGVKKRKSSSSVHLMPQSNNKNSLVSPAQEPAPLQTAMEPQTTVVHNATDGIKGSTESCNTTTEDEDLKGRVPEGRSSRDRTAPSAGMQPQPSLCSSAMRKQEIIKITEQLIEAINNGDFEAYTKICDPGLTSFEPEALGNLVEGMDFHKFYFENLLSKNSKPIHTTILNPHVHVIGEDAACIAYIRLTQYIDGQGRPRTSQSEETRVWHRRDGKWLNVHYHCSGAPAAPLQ
Angiopoietin-1 receptor (Homo sapiens), Q02763 [Q939H,Q940H], sequence (Q02763 whole entry Q939H/Q940H): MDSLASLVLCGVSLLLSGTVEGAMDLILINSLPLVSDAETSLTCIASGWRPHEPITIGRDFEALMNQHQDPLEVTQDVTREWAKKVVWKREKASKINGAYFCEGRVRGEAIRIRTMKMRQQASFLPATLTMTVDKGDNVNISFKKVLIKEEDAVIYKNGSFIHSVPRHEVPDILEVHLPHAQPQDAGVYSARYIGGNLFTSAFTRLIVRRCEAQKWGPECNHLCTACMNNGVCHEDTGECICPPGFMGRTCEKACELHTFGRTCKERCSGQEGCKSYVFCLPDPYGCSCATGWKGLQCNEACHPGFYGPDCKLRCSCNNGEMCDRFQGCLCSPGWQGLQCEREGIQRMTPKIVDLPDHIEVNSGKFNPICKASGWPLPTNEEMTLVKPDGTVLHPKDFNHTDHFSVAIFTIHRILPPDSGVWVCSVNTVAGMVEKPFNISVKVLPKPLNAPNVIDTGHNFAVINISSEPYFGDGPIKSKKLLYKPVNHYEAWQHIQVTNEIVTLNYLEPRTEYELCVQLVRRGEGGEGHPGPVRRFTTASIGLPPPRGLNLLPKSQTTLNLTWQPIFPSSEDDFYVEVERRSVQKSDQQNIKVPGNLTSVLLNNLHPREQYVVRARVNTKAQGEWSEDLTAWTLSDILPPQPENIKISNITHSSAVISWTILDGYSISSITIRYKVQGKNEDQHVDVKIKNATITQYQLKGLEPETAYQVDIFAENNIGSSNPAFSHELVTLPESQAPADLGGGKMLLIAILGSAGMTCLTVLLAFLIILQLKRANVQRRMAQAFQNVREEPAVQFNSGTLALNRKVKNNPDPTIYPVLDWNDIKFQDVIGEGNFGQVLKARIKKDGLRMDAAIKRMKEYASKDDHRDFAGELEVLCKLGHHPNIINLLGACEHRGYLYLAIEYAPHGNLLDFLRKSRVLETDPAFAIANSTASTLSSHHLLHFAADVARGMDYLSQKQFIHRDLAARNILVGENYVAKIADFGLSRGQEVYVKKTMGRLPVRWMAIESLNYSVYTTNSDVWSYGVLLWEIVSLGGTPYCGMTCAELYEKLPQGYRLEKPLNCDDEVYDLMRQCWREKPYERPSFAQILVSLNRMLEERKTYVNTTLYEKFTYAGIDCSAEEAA

Structure (SMILES): CN(C)C(=O)c1cc2cnc(Nc3ccc(NC(=O)CCCCCCCN=C=S)cc3)nc2n1C1CCCC1
- inhibition [1]: 55%
- inhibition [2]: 37%
- inhibition (Homo sapiens): 77%
- inhibition [3]: 22%
- inhibition [4]: 26%
- inhibition [5]: 56%
- inhibition [6]: 22%
- CLH [7]: 70 µL/min/mg
- Activity (A549 [8]): 14.5%
- inhibition [9]: 56%
- inhibition [10]: Active
- inhibition [11]: 11%
- inhibition [12]: 9%
- inhibition at 1 µM (A549 [13]): 85.6%
- inhibition [14]: 32%
- inhibition [15]: Active
- inhibition [16]: 88%
- inhibition [17]: 6%
- inhibition [18]: 52%
- inhibition [19]: 53%
- inhibition [20]: 29%
- viability at 0.5 µM (A549 [21]): 78.8%
- inhibition [22]: -2%
